In ChEMBL document CHEMBL1137223, “Antileishmanial pyrazolopyridine derivatives: synthesis and structure-activity relationship analysis” (J Med Chem, 2004):
“And” between values parts separate entries of the source, which are not always exact repeats. Equal entries are not always repeated.

Key:
[1] = tested on: Leishmania amazonensis; assay: Tested for growth inhibitory activity against Leishmania amazonensis promastigotes; assay type: functional, organism-based
How it was run: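 L. amazonensis promastigotes (MHOM/BR/77/LTB0016), grown at 25 °C in LIT medium with 10% heat-inactivated FCS, harvested late log phase, adjusted to 4×10^6/mL. Drugs in DMSO (≤1.6% v/v) at 160 to 5 μg/mL; 24 h incubation; parasites counted in Neubauer chamber; inhibition versus DMSO and untreated controls; IC50 by linear regression of inhibition against log concentration.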

[2] = pKa was determined; assay type: physicochemical
[3] = Partition coefficient (logP); assay type: physicochemical; conditions: octanol/water
How it was run: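 Shake-flask octanol/aqueous buffer pH 7.4 partition; compound stock 4 × 10^-3 M in 1,4-dioxane; phases shaken 1 h at 25.0 ± 0.1 °C, centrifuged 15 min; both layers read by UV at λmax 320–354 nm; three replicates. P taken as quotient of buffer and octanol concentrations. Some values instead calculated from unsubstituted parent log P plus hydrophobic fragmental constants (log PX = log PH + πX).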

pKa [2]	logP [3]	Structure (SMILES)	IC50 [1]
		CCN(CC)Cc1cc(Nc2ccnc3cc(Cl)ccc23)ccc1O.Cl	0.34 µg/mL and 950 nM
8.38	0.68	CCOC(=O)c1cnc2c(c(C)nn2C)c1Nc1cccc([N+](=O)[O-])c1	6.11 µg/mL and 17.2 µM
8.23	0.96	CCOC(=O)c1cnc2c(c(C)nn2C)c1Nc1ccccc1	30.7 µg/mL and 98.9 µM
7.98	1.32	CCOC(=O)c1cnc2c(c(C)nn2C)c1Nc1ccc(Cl)cc1	1.34 µg/mL and 3.89 µM
8.14	0.7	CCOC(=O)c1cnc2c(c(C)nn2C)c1Nc1ccc(F)cc1	12.8 µg/mL and 39 µM
8.8	0.68	CCOC(=O)c1cnc2c(c(C)nn2C)c1Nc1ccc([N+](=O)[O-])cc1	114 µg/mL and 321 µM
8.39	1.82	CCOC(=O)c1cnc2c(c(C)nn2C)c1Nc1ccc(Br)cc1	4.57 µg/mL and 11.7 µM
8.07	0.94	CCOC(=O)c1cnc2c(c(C)nn2C)c1Nc1ccc(OC)cc1	10.9 µg/mL and 32 µM
	3.09	CCOC(=O)c1cnc2c(c(-c3ccccc3)nn2-c2ccccc2)c1Nc1ccc(O)cc1	0.34 µg/mL and 750 nM
9.05	1.67	CCOC(=O)c1cnc2c(c(C)nn2C)c1Nc1cccc(Cl)c1	4.79 µg/mL and 13.9 µM
	2.05	CCOC(=O)c1cnc2c(c(C)nn2-c2ccccc2)c1Nc1ccc(O)c(CN(CC)CC)c1	0.18 µg/mL and 390 nM
9.98	1.14	CCOC(=O)c1cnc2c(c(C)nn2C)c1Nc1ccc(O)cc1	1.37 µg/mL and 4.2 µM
7.64	0.94	CCOC(=O)c1cnc2c(c(C)nn2C)c1Nc1cccc(OC)c1	7.45 µg/mL and 21.9 µM
	3.45	CCOC(=O)c1cnc2c(c(-c3ccccc3)nn2-c2ccccc2)c1Nc1ccc(O)c(CN(CC)CC)c1	0.06 µg/mL and 120 nM
7.06	2.27	CCOC(=O)c1cnc2c(c(C)nn2C)c1Nc1cccc(C)c1	4.82 µg/mL and 14.9 µM
	1.69	CCOC(=O)c1cnc2c(c(C)nn2-c2ccccc2)c1Nc1ccc(O)cc1	0.21 µg/mL and 550 nM
8.61	1.52	CCOC(=O)c1cnc2c(c(C)nn2C)c1Nc1ccc(C)cc1	10.6 µg/mL and 32.6 µM
		N=C(N)c1ccc(OCCCCCOc2ccc(C(=N)N)cc2)cc1.O=S(=O)(O)CCO	0.27 µg/mL and 460 nM
